# The source made the active and inactive calls. No cut-off for these calls is given here.
# Legend:
# [1] = biological target: T1, P2X purinoceptor 3 (Homo sapiens) (UniProt P56373); experiment: Antagonist activity at human recombinant P2X3 receptor expressed in Xenopus oocytes assessed as inhibition of ATP-induced ion current at 10 uM incubated for 20 mins prior to ATP-induction by two-electrode voltage clamp assay; type: cell-based; conditions: Oocyte
# T1 sequence (whole entry): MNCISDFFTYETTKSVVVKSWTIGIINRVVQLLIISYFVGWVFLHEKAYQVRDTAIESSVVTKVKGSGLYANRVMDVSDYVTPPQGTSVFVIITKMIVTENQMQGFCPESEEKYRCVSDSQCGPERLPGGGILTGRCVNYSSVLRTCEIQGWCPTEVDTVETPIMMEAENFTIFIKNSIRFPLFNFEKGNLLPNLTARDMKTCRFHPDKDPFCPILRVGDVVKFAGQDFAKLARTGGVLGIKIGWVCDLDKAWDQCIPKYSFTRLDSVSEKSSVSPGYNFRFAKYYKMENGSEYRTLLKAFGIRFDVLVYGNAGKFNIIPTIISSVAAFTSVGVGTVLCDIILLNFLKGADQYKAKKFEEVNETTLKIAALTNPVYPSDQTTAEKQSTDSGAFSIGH
# Summary of the method: (§1)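 Defolliculated Xenopus oocytes were injected with mouse P2X1 or human P2X3 cRNA (40 nL, 1 μg/mL), held 24 h at 18 °C in Barth's solution, then stored at 4 °C for up to 12 days. Two-electrode voltage clamp was run at Vh −70 mV with superfusion of Ringer's solution (pH 7.5, 18 °C). Compound was applied 20 min before 2 μM ATP (60–120 s), followed by 20 min washout. Mean ± SEM, n = 4 oocyte batches.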
# [2] = biological target: T2, P2X purinoceptor 1 (Mus musculus) (UniProt P51576); experiment: Antagonist activity at mouse recombinant P2X1 receptor expressed in Xenopus oocytes assessed as inhibition of ATP-induced ion current at 10 uM incubated for 20 mins prior to ATP-induction by two-electrode voltage clamp assay; type: cell-based; conditions: Oocyte; summary of the method: as §1
# T2 sequence (whole entry): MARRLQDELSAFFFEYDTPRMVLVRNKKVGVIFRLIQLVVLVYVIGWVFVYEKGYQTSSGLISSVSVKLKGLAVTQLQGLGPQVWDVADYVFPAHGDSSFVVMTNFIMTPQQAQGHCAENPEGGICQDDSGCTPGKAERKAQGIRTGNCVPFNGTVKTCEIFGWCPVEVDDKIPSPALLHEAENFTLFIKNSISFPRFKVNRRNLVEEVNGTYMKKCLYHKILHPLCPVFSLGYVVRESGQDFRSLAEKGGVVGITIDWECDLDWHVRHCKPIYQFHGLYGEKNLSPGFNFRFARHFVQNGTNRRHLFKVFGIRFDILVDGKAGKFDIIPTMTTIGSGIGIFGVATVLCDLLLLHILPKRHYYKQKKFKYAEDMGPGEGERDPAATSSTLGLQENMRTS
# [3] = biological target: T3, P2X purinoceptor 7 (Homo sapiens) (UniProt Q99572); experiment: Antagonist activity at human P2X7 receptor expressed in HEK293 cells assessed as inhibition of BzATP-induced ethidium bromide uptake at 10 uM after 120 mins by fluorimetric analysis; type: cell-based
# T3 sequence (whole entry): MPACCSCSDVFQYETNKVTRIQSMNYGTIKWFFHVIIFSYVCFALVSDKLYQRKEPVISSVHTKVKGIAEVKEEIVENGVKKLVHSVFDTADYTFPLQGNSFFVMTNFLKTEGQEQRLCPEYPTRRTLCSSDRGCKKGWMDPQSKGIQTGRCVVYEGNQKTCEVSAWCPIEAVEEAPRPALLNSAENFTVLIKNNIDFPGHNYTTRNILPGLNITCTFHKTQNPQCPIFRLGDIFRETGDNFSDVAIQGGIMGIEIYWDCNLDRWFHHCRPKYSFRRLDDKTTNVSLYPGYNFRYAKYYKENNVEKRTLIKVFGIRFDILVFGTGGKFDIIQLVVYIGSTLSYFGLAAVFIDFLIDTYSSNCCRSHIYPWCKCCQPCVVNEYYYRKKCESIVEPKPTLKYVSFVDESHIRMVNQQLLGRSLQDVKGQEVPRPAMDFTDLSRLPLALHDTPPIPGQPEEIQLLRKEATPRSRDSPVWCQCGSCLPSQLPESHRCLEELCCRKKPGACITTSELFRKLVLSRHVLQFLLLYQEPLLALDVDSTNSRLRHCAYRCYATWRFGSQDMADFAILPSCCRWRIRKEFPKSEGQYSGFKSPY
# Summary of the method: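 HEK293 cells stably expressing hP2X7 were grown in DMEM with 10% FBS, trypsinized and resuspended at 2.5×10^6 cells/mL in HEPES/N-methyl-D-glucamine/KCl/glucose/0.5 mM CaCl2 buffer, pH 7.4, with 100 μM ethidium bromide. Cells were added at 2×10^5 per well to BzATP. After 120 min at 37 °C, ethidium fluorescence was read at ex 530 / em 590 nm.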
# [4] = biological target: T1, P2X purinoceptor 3 (Homo sapiens); experiment: Antagonist activity at human recombinant P2X3 receptor expressed in Xenopus oocytes assessed as inhibition of ATP-induced ion current at 100 nM incubated for 20 mins prior to ATP-induction by two-electrode voltage clamp assay; type: cell-based; conditions: Oocyte; summary of the method: as §1
# [5] = biological target: T2, P2X purinoceptor 1 (Mus musculus); experiment: Antagonist activity at mouse recombinant P2X1 receptor expressed in Xenopus oocytes assessed as inhibition of ATP-induced ion current at 100 nM incubated for 20 mins prior to ATP-induction by two-electrode voltage clamp assay; type: cell-based; conditions: Oocyte; summary of the method: as §1
# [6] = Selectivity ratio of IC50 for mouse recombinant P2X1 receptor to IC50 for human recombinant P2X3 receptor
# [7] = biological target: T4, P2X purinoceptor 3 (Homo sapiens, UniProt P56373); experiment: Antagonist activity at human recombinant P2X3 receptor expressed in Xenopus oocytes assessed as inhibition of ATP-induced ion current incubated for 20 mins prior to ATP-induction by two-electrode voltage clamp assay; type: cell-based, Oocyte; summary of the method: as §1
# T4 sequence (P56373 whole entry): T1 sequence (whole entry)
# [8] = biological target: T5, P2X purinoceptor 1 (Mus musculus, UniProt P51576); experiment: (§2) Antagonist activity at mouse recombinant P2X1 receptor expressed in Xenopus oocytes assessed as inhibition of ATP-induced ion current incubated for 20 mins prior to ATP-induction by two-electrode voltage clamp assay; type: cell-based, Oocyte; summary of the method: as §1
# T5 sequence (P51576 whole entry): T2 sequence (whole entry)
# [9] = biological target: T2, P2X purinoceptor 1 (Mus musculus); experiment: Antagonist activity at mouse recombinant P2X1 receptor expressed in Xenopus oocytes assessed as inhibition of ATP-induced ion current incubated for 20 mins prior to ATP-induction measured after compound washout by two-electrode voltage clamp assay; type: cell-based; conditions: Oocyte
# Summary of the method: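 Oocytes expressing mP2X1 were superfused with compound for 20 min before 2 μM ATP. Reversibility was checked by recording the ATP current after washout (20 min wash between ATP applications). Recordings used two-electrode voltage clamp at −70 mV in Ringer's solution, pH 7.5, 18 °C.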
# [10] = biological target: T2, P2X purinoceptor 1 (Mus musculus); experiment: as §2; type: cell-based; conditions: Oocyte; summary of the method: as §1
# [11] = biological target: T6, P2X purinoceptor 7 (Homo sapiens, UniProt Q99572); experiment: Antagonist activity at P2X7 receptor (unknown origin)
# T6 sequence (Q99572 whole entry): T3 sequence (whole entry)
# [12] = biological target: T7, P2X purinoceptor 1 (Homo sapiens, UniProt P51575); experiment: Antagonist activity at P2X1 receptor (unknown origin)
# T7 sequence (P51575 whole entry): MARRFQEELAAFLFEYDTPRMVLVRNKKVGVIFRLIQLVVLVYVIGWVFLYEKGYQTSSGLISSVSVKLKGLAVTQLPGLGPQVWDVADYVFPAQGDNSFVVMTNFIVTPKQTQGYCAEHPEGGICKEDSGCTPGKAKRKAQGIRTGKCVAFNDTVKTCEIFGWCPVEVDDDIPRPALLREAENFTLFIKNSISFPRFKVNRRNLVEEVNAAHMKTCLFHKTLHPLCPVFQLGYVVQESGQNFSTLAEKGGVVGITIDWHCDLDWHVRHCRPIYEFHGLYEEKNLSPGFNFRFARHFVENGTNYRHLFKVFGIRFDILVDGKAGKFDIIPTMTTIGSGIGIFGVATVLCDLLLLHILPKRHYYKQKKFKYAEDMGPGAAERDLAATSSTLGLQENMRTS
SMILES,inhibition [1],inhibition [2],inhibition [3],inhibition [4],inhibition [5],also measured
Cc1nc(/N=N/c2ccc(S(=O)(=O)O)cc2)c(CCC(=O)O)c(C(=O)O)c1O,,,< 50%,37.6%,57.6%,
Cc1nc(/N=N/c2ccc(C(=O)O)cc2)c(CCC(=O)O)c(C=O)c1O,,,< 50%,56.3%,48.5%,Ratio IC50 [6]: 1.6
Cc1nc(/N=N/c2cc(S(=O)(=O)O)ccc2S(=O)(=O)O)c(CCC(=O)O)c(C(=O)O)c1O,,,< 50%,45.7%,60.2%,
Cc1nc(/N=N/c2cc(S(=O)(=O)O)ccc2S(=O)(=O)O)c(COP(=O)(O)O)c(C=O)c1O [ISOPPADS],,,,,,Ratio IC50 [6]: 0.3; IC50 [7]: 96.2 nM; IC50 [8]: 30.7 nM
Cc1ncc(CN(CCC(=O)O)Cc2ccccc2)c(C=O)c1O,inactive,inactive,,,,
Cc1nc(/N=N/c2cc(S(=O)(=O)O)ccc2S(=O)(=O)O)c(CCC(=O)O)c(C=O)c1O,,,< 50%,40.1%,58.6%,Ratio IC50 [6]: 0.7; inhibition [9]: inactive; inhibition [10]: Dose-dependent effect
Cc1nc(/N=N/c2ccc(S(=O)(=O)O)cc2)c(CCC(=O)O)c(C=O)c1O,,,< 50%,46.5%,41.8%,
Cc1nc(/N=N/c2cc(S(=O)(=O)O)c3cc([N+](=O)[O-])cc(S(=O)(=O)O)c3c2)c(COP(=O)(O)O)c(C=O)c1O,,,,,,IC50 [11]: 600 nM
Cc1ncc(/C=C/C(=O)O)c(C=O)c1O,9.3%,7.4%,,,,
Cc1ncc(COP(=O)(O)O)c(C=O)c1O [PYRIDOXAL PHOSPHATE ANHYDROUS],20.1%,13.2%,,,,IC50 [12]: 10000 nM
Cc1nc(/N=N/c2ccc(C(=O)O)cc2)c(COP(=O)(O)O)c(C=O)c1O,,,,,,IC50 [11]: 600 nM

# Continued, in another order:
inhibition [1],inhibition [2],inhibition [3],inhibition [4],inhibition [5],SMILES,also measured
inactive,inactive,,,,Cc1ncc(/C=C/C(=O)O)c(C(=O)O)c1O,
inactive,inactive,,,,Cc1ncc(CN(CCC(=O)O)Cc2ccccc2)c(C(=O)O)c1O,
15.2%,14.8%,,,,Cc1ncc(CCC(=O)O)c(C(=O)O)c1O,
,,< 50%,25.7%,51.7%,Cc1nc(/N=N/c2ccc(C(=O)O)cc2)c(CCC(=O)O)c(C(=O)O)c1O,
22.3%,19.5%,,,,Cc1ncc(CCC(=O)O)c(C=O)c1O,
